Laboratory results: ChEMBL document CHEMBL1137663, “Evaluation of tigecycline penetration into colon wall tissue and epithelial lining fluid using a population pharmacokinetic model and Monte Carlo simulation” (Antimicrob Agents Chemother, 2007)

Columns and labels:
[1] = Volume of distribution in human lung; assay type: ADME, organism-based
Procedure, shortened: (§1)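 Serum, ELF and colon wall concentrations were fitted simultaneously in BigNPAG. One specific-volume term estimated all tissue compartment volumes. Individual Bayesian estimates were obtained with the population-of-one utility.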

[2] = AUC (0 to 24 hrs) in human colon wall tissue at 50th AUC percentile curve; assay type: ADME, tissue-based; parameters: time < 24 hr
Procedure, shortened: (§2)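 Study 2: a single 100-mg i.v. dose was infused over about 30 min. Colon wall was collected about 4, 8, 12 or 24 h after the infusion started. Tissue (0.20-g aliquot) was homogenized with deuterated internal standard in acetonitrile, then assayed by LC-MS/MS. Data were comodeled with serum from all five studies in BigNPAG. Monte Carlo simulation gave steady-state AUC0-24 percentiles.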

[3] = Penetration ratio, ratio of AUC (0 to 24 hrs) for human epithelial lining fluid to AUC (0 to 24 hrs) for human serum at 75th AUC percentile curve; assay type: ADME, tissue-based
Procedure, shortened: (§3)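 Penetration was expressed as steady-state tissue (colon wall or ELF) AUC0-24 divided by serum AUC0-24. AUCs came from the population model, by direct simulation with the mean parameter vector and by Monte Carlo simulation using the parameter distribution.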

[4] = AUC (0 to 24 hrs) in human epithelial lining fluid at 5th AUC percentile curve; assay type: ADME, tissue-based; parameters: time < 24 hr
Procedure, shortened: (§4)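 Study 1: 100-mg i.v. loading dose, then 50 mg i.v. every 12 h through day 4 (seven 30-min infusions). Drug was measured in BAL fluid by LC-MS/MS. ELF concentration was derived by urea dilution, using BAL and serum urea drawn at bronchoscopy. Values were comodeled with serum data in a population model, and Monte Carlo simulation gave steady-state AUC0-24 percentiles.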

[5] = Penetration ratio, ratio of AUC (0 to 24 hrs) for human colon wall tissue to AUC (0 to 24 hrs) for human serum at 50th AUC percentile curve; assay type: ADME; procedure, shortened: as §3
[6] = Volume of distribution in human serum; assay type: ADME, organism-based; procedure, shortened: as §1
[7] = Penetration ratio, ratio of AUC (0 to 24 hrs) for human epithelial lining fluid to AUC (0 to 24 hrs) for human serum at 95th AUC percentile curve; assay type: ADME, tissue-based; procedure, shortened: as §3
[8] = Penetration ratio, ratio of AUC (0 to 24 hrs) for human epithelial lining fluid to AUC (0 to 24 hrs) for human serum at 5th AUC percentile curve; assay type: ADME, tissue-based; procedure, shortened: as §3
[9] = Penetration ratio, ratio of AUC (0 to 24 hrs) for human colon wall tissue to AUC (0 to 24 hrs) for human serum at 75th AUC percentile curve; assay type: ADME; procedure, shortened: as §3
[10] = Penetration ratio, ratio of AUC (0 to 24 hrs) for human epithelial lining fluid to AUC (0 to 24 hrs) for human serum at 50th AUC percentile curve; assay type: ADME, tissue-based; procedure, shortened: as §3
[11] = AUC (0 to 24 hrs) in human serum at 95th AUC percentile curve; assay type: ADME, cell-free; parameters: time < 24 hr
Procedure, shortened: (§5)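 Serum came from five studies. Study 1: serial samples over 24 h after the last of seven i.v. doses. Study 2: samples after a single 100-mg infusion. Studies 3-5: patients on 100 mg then 50 mg q12h for 5-14 days, sampled predose, at end of infusion, and at 3 and 6 h. Assay was LC-MS/MS. Population modeling plus Monte Carlo simulation gave steady-state AUC0-24 percentiles.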

[12] = AUC (0 to 24 hrs) in human colon wall tissue at 75th AUC percentile curve; assay type: ADME, tissue-based; parameters: time < 24 hr; procedure, shortened: as §2
[13] = AUC (0 to 24 hrs) in human serum at 75th AUC percentile curve; assay type: ADME, cell-free; parameters: time < 24 hr; procedure, shortened: as §5
[14] = Penetration ratio, ratio of AUC (0 to 24 hrs) for human epithelial lining fluid to AUC (0 to 24 hrs) for human serum at 25th AUC percentile curve; assay type: ADME, tissue-based; procedure, shortened: as §3
[15] = Clearance in human serum; assay type: ADME, organism-based; procedure, shortened: as §1
[16] = AUC (0 to 24 hrs) in human colon wall tissue at 5th AUC percentile curve; assay type: ADME, tissue-based; parameters: time < 24 hr; procedure, shortened: as §2
[17] = AUC (0 to 24 hrs) in human serum at 5th AUC percentile curve; assay type: ADME, cell-free; parameters: time < 24 hr; procedure, shortened: as §5
[18] = Penetration ratio, ratio of AUC (0 to 24 hrs) for human colon wall tissue to AUC (0 to 24 hrs) for human serum at 25th AUC percentile curve; assay type: ADME; procedure, shortened: as §3
[19] = AUC (0 to 24 hrs) in human epithelial lining fluid at 25th AUC percentile curve; assay type: ADME, tissue-based; parameters: time < 24 hr; procedure, shortened: as §4
[20] = AUC (0 to 24 hrs) in human serum at 25th AUC percentile curve; assay type: ADME, cell-free; parameters: time < 24 hr; procedure, shortened: as §5
[21] = AUC (0 to 24 hrs) in human epithelial lining fluid at 75th AUC percentile curve; assay type: ADME, tissue-based; parameters: time < 24 hr; procedure, shortened: as §4
[22] = AUC (0 to 24 hrs) in human colon wall tissue at 25th AUC percentile curve; assay type: ADME, tissue-based; parameters: time < 24 hr; procedure, shortened: as §2
[23] = Volume of distribution in human colon wall tissue; assay type: ADME, organism-based; procedure, shortened: as §1
[24] = AUC (0 to 24 hrs) in human colon wall tissue at 95th AUC percentile curve; assay type: ADME, tissue-based; parameters: time < 24 hr; procedure, shortened: as §2
[25] = AUC (0 to 24 hrs) in human epithelial lining fluid at 50th AUC percentile curve; assay type: ADME, tissue-based; parameters: time < 24 hr; procedure, shortened: as §4
[26] = Penetration ratio, ratio of AUC (0 to 24 hrs) for human colon wall tissue to AUC (0 to 24 hrs) for human serum at 5th AUC percentile curve; assay type: ADME; procedure, shortened: as §3
[27] = AUC (0 to 24 hrs) in human serum at 50th AUC percentile curve; assay type: ADME, cell-free; parameters: time < 24 hr; procedure, shortened: as §5
[28] = Protein binding in human serum; assay type: ADME, cell-free; details: read-out: PB (converted)
[29] = Penetration ratio, ratio of AUC (0 to 24 hrs) for human colon wall tissue to AUC (0 to 24 hrs) for human serum at 95th AUC percentile curve; assay type: ADME; procedure, shortened: as §3
[30] = AUC (0 to 24 hrs) in human epithelial lining fluid at 95th AUC percentile curve; assay type: ADME, tissue-based; parameters: time < 24 hr; procedure, shortened: as §4

Vd [1]: 35.2 L
AUC(0-t) at 24 h [2]: 15600 ng·h/mL
Kp [3]: 2.45
AUC(0-t) at 24 h [4]: 4300 ng·h/mL
Kp [5]: 1.73
Vd [6]: 30.9 L
Kp [7]: 5.23
Kp [8]: 0.561
Kp [9]: 3.91
Kp [10]: 1.15
AUC(0-t) at 24 h [11]: 18500 ng·h/mL
AUC(0-t) at 24 h [12]: 30400 ng·h/mL
AUC(0-t) at 24 h [13]: 8720 ng·h/mL
Kp [14]: 0.823
clearance [15]: 243 mL/min
AUC(0-t) at 24 h [16]: 1650 ng·h/mL
AUC(0-t) at 24 h [17]: 4840 ng·h/mL
Kp [18]: 0.683
AUC(0-t) at 24 h [19]: 5190 ng·h/mL
AUC(0-t) at 24 h [20]: 5090 ng·h/mL
AUC(0-t) at 24 h [21]: 22300 ng·h/mL
AUC(0-t) at 24 h [22]: 6440 ng·h/mL
Vd [23]: 50.5 L
AUC(0-t) at 24 h [24]: 3370 µg·h/mL
AUC(0-t) at 24 h [25]: 9030 ng·h/mL
Kp [26]: 0.16
AUC(0-t) at 24 h [27]: 6160 ng·h/mL
fraction unbound [28]: 0.29
Kp [29]: 199
AUC(0-t) at 24 h [30]: 32400 ng·h/mL
Structure (SMILES): CN(C)c1cc(NC(=O)CNC(C)(C)C)c(O)c2c1C[C@H]1C[C@H]3[C@H](N(C)C)C(O)=C(C(N)=O)C(=O)[C@@]3(O)C(O)=C1C2=O [TIGECYCLINE]
